Measurements published in article PMC12334608 (Nature Communications, 2025).
Numbering of substitutions follows the chain as printed. Numbers in names are those of the source. Where two headings read alike, the source gives them in different places.

Legend:
ACOX-1.1 [1] = target: T1, ACOX-1.1 (Caenorhabditis elegans, UniProt O62140); assay: FAD koff rate by fluorescence polarization; type: binding, C. elegans; details: read-out: koff of FAD
T1 sequence (O62140 1-674): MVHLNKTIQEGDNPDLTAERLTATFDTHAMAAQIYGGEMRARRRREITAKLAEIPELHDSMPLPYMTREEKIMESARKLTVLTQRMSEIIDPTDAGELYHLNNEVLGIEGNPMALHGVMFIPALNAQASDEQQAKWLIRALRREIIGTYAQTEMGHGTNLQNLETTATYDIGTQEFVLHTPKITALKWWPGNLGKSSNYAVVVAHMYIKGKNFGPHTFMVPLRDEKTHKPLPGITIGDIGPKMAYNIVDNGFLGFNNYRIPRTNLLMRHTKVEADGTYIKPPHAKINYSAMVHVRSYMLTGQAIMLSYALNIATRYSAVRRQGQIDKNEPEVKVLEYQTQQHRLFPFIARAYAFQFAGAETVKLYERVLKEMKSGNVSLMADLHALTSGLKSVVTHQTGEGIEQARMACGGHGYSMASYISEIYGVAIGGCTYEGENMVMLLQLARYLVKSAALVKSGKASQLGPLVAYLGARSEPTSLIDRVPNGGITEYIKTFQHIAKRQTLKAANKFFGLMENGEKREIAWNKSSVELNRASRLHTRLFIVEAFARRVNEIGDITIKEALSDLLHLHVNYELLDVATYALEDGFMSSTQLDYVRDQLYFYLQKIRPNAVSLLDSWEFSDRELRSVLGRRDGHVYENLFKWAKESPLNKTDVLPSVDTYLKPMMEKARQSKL
In short: (§1)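 FAD-bound, non-dialyzed enzyme at 5 μM was run in triplicate. FAD fluorescence anisotropy was recorded in polarization mode on a plate reader over 1 h, with 5 μM FAD alone as the gain/focus control. koff was obtained by fitting to a dissociation kinetics equation. Preparations were 46% (wild type) and 66% (E434A) FAD-bound per dimer.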

ACOX-1.1(R343A) = target: T2, ACOX-1.1(R343A) (Caenorhabditis elegans, UniProt O62140, R343A); assay: Enzyme-coupled kinetic assay, ACOX-1.1; type: biochemical, C. elegans
T2 sequence (O62140 1-674 R343A): T1 sequence (O62140 1-674) with R343A

apo ACOX-1.1 [2] = target: T3, apo ACOX-1.1 (Caenorhabditis elegans, UniProt O62140); assay: Enzyme-coupled kinetic assay, wild-type apo ACOX-1.1; type: biochemical, C. elegans
T3 sequence (O62140 1-674): T1 sequence (O62140 1-674)

ACOX-1.1(R343Q) = target: T4, ACOX-1.1(R343Q) (Caenorhabditis elegans, UniProt O62140, R343Q); assay: Enzyme-coupled kinetic assay, ACOX-1.1; type: biochemical, C. elegans
T4 sequence (O62140 1-674 R343Q): T1 sequence (O62140 1-674) with R343Q

ACOX-1.1 [3] = target: T1, ACOX-1.1; assay: Enzyme-coupled kinetic assay, wild-type ACOX-1.1 as purified; type: biochemical, C. elegans; details: for rescue of the time-dependent decrease in enzymatic activity: incubation with FAD plus nucleotide, compared with ATP
apo ACOX-1.1 [4] = target: T3, apo ACOX-1.1; assay: FAD and ATP dissociation constants by fluorescence polarization; type: binding, C. elegans
ACOX-1.1(E434A) = assay: FAD koff rate by fluorescence polarization; type: binding, C. elegans
In short: as §1

SEC = target: the molecule itself; assay: SEC

`Cc1cc2nc3c(=O)[nH]c(=O)nc-3n(C[C@H](O)[C@H](O)[C@H](O)COP(=O)(O)OP(=O)(O)OC[C@H]3O[C@@H](n4cnc5c(N)ncnc54)[C@H](O)[C@@H]3O)c2cc1C` [FAD] was tested. Which koff (ACOX-1.1 [1]) did it give?
The koff was 0.000536 s⁻¹.

And the EC50 (ACOX-1.1(R343A))?
Its EC50 is greater than 1 mM.

What about the EC50 (apo ACOX-1.1 [2]; EC50 for FAD (high-affinity site), 350 μM ATP, 95% CI: 358–476 nM) of the same molecule?
Its EC50 is 0.385 µM.

And the EC50 (apo ACOX-1.1 [2]; lower EC50 for FAD, absence of ATP, 95% CI: 6.1–27.5 μM)?
The EC50 was 13 µM.

What about the EC50 (apo ACOX-1.1 [2]; read-out: EC50 for FAD (low-affinity site), estimated, 350 μM ATP, 95% CI: 74–203 μM) of the same molecule?
The EC50 was 177 µM.

And the EC50 (ACOX-1.1(R343Q))?
Its EC50 is greater than 1 mM.

And the “FAD needed to obtain a similar amount of rescue with FAD alone” value (ACOX-1.1 [3]; no ATP)?
Its value is “at least 100 μM”.

And the Kd (apo ACOX-1.1 [4]; KD of ACOX-1.1 for FAD, in the presence of ATP (350 μM))?
Its Kd is roughly 450 nM.

What about the “KD of ACOX-1.1 for FAD” value (apo ACOX-1.1 [4]; in the absence of ATP) of the same molecule?
The value was “could not be measured because it is too high”.

What about the “time in which about half of the bound FAD is lost” value (ACOX-1.1(E434A); ACOX-1.1(E434A)) of the same molecule?
The value was “about half of the bound FAD is lost in an hour”.

And the “koff of FAD” value (ACOX-1.1(E434A); catalytic mutant ACOX-1.1(E434A), 5 μM)?
Its value is 0.72 h⁻¹.

How did the “rescue of the time-dependent decrease in enzymatic activity” value (shortened to “rescue of the time-dependent decrease”) (ACOX-1.1 [3]) turn out when `Nc1ncnc2c1ncn2[C@H]1C[C@H](O)[C@@H](COP(=O)(O)OP(=O)(O)OP(=O)(O)O)O1` [deoxy-ATP] was run?
The value was “None of these nucleotides are able to rescue the time-dependent decrease in enzymatic activity as well as ATP”.

Which “rescue of the time-dependent decrease” value (ACOX-1.1 [3]) does the source give for `Nc1nc2c(ncn2[C@@H]2O[C@H](COP(=O)(O)OP(=O)(O)OP(=O)(O)O)[C@@H](O)[C@H]2O)c(=O)[nH]1` [GTP] here?
The value was “None of these nucleotides are able to rescue the time-dependent decrease in enzymatic activity as well as ATP”.

How did the “rescue of the time-dependent decrease” value (ACOX-1.1 [3]) turn out when `Nc1ncnc2c1ncn2[C@@H]1O[C@H](COP(=O)(O)O)[C@@H](O)[C@H]1O` [AMP] was run?
Its value is “None of these nucleotides are able to rescue the time-dependent decrease in enzymatic activity as well as ATP”.

How did the “rescue of the time-dependent decrease” value (ACOX-1.1 [3]) turn out when `Nc1ncnc2c1ncn2[C@@H]1O[C@H](COP(=O)(O)OP(=O)(O)O)[C@@H](O)[C@H]1O` [ADP] was run?
Its value is “None of these nucleotides are able to rescue the time-dependent decrease in enzymatic activity as well as ATP”.

B1: ACOX-1.1(H396G) (enzyme, C. elegans, UniProt O62140 1-674, looked up)
chain: T1 sequence (O62140 1-674) with H396G
For B1, which “stoichiometry N” value (SEC) is on record?
The value was 2.

B2: ACOX-1.1(R536E) (enzyme, C. elegans, UniProt O62140 1-674, looked up)
chain: T1 sequence (O62140 1-674) with R536E
B2 was tested. Which “stoichiometry N” value (SEC) did it give?
Its value is 2.
